Hits are enriched below; roughly 5.8% of the tested compounds scored in any of these assays.
RBBP9 inhibitor = blocks human serine hydrolase RBBP9. O75884. recombinant RBBP9, FP-Rh probe fluorescence polarization. inhibition, % at 7.94 µM. actives 0.2% (n = 220,000). AID 1515;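 active = inhibition above the campaign mean of all tested compounds plus 3 SD, cut at about 14% in these data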;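 note: plate controls were DMSO wells with RBBP9 for no effect and wells lacking RBBP9 protein for full effect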
Target sequence (O75884 whole entry, looked up): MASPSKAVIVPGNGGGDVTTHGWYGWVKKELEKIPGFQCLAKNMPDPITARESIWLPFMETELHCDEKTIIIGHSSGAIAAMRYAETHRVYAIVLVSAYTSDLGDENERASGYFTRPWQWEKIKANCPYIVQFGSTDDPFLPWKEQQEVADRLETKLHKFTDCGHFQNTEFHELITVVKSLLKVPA
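System: RBBP9 protein / Quantity: 2.5 µM RBBP9 dispensing solution, before mixing / Also added: Serine-hydrolase probe FP-Rh, 375 nM pre-mixing / Dosing: 7.94 µM single dose, 0.794% DMSO / Timing: enzyme-compound preincubation 30 min, then probe labeling 45 min, 25 °C / Signal: FP readout at 525/598 nm / Controls: DMSO-treated enzyme wells and wells lacking RBBP9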
14-3-3 Bad inh = disrupts binding of bovine 14-3-3 zeta to phospho-Bad peptide; P63103; TR-FRET 14-3-3zeta/Dy647-pBad peptide displacement, 1 h; inhibition, % at 21.7 µM; actives 0.71% (n = 220,000); AID 781;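 active = inhibition above about 70%, limit read from the data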;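 note: 0% = full 14-3-3 plus peptide FRET controls and 100% = background without 14-3-3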
Target sequence (P63103 whole entry, looked up): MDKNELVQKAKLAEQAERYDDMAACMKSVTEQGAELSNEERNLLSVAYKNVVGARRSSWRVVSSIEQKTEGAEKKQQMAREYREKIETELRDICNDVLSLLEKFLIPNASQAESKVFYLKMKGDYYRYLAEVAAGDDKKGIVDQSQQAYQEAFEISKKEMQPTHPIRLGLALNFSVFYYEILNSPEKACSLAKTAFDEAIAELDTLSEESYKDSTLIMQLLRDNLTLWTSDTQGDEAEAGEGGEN
Cl transport mod = modulators of human KCC2 chloride dependent transport | Q9H2X9 | KCC2 cells, thallium flux FluoZin-2 fluorescence | B-score of Tl+ flux slope (higher = more flux/activation; lower = inhibition) at 10 µM | actives 2.2% (n = 190,000) | AID 1456;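 active = thallium flux slope and its plate-corrected score both differing from the plate sample mean at a set confidence after two filtering rounds, in either direction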;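 note: slope of fluorescence scaled to starting intensity during 10 to 20 s after thallium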
NCF1 inh = p47phox (human) inhibition; P14598; p47phox/p22phox peptide binding, fluorescence polarization, 2 h; inhibition, % at 24.7 µM; actives 0.53% (n = 220,000);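 active = inhibition above about 30%, limit read from the data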;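 note: 0% = p47phox with labelled peptide and 100% = labelled peptide alone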
ROMK mod = modulates human ROMK potassium channel activity | P48048 | Tet-inducible ROMK, thallium flux fluorescence; actives lie on both sides | B-score at 10 µM | actives 2% (n = 130,000) | AID 1918;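 active = signal ratio slope over the read window, or its plate-corrected B-score, at least 3 SD from the plate mean, either direction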;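 note: B-score of the F/F0 ratio slope over 7 to 12 s after thallium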
WT yeast gro inh = growth inhibition of WT yeast, mitochondrial fusion screen. actives 2.1% (n = 190,000). mitochondrial fusion phenotypic screen, WT strain. inhibition, % at 10 µM; in the data active = inhibition above about 58%; tested in S. cerevisiae
Active calls of the source: *; · = not tested or not shown; [ ] = dose if it differs, or a comment.

SMILES	RBBP9 inhibitor	14-3-3 Bad inh	Cl transport mod	NCF1 inh	ROMK mod	WT yeast gro inh
Cc1ccc(CN2CCN(CC(=O)NCCCN3CCN(c4ccc(F)cc4)CC3)C2=O)cc1	-7.4	-7.5	-0.17	-10.0	·	-11.1
O=C(O)c1cc(-c2ccc(/C=N/Nc3ccc(Cl)cc3)o2)ccc1Cl	-5.8	-4.0	-2.39	-32.7	·	62.5*
Cc1ccc(NC(=O)c2nc[nH]c2C(=O)N[C@@H](C)c2ccccc2)cc1	-8.7	-10.8	2.98	·	·	74.3*
O=C(Cn1nnc2ccccc2c1=O)NCC1CCC(C(=O)O)CC1 (stereo unspecified)	-6.3	0.4	0.9	-12.9	·	·
CCN(CC)c1ccc(N2C(=O)/C(=C\c3cccs3)SC2=S)cc1	-11.3	91.7*[fluorescence artefact?]	0.801	-15.2	0.342	-2.9
Cn1nnnc1SCC(=O)Nc1ccc2c(c1)OCO2	-5.1	-1.7	0.421	8.1	-0.818	8.2
CC(c1nnc(SCC(=O)Nc2cccnc2Cl)n1Cc1ccccc1)N(C)C (stereo unspecified)	-6.4	5.7	0.493	1.0	-0.545	4.5
FC(F)(F)c1cccc(NC(=S)NCc2ccc(Cl)cc2)c1	-17.8	-5.8	0.181	-6.3	0.111	75.2*
O=C(Nc1ccc(N2CCCC2)c(Cl)c1)c1ccco1	-5.1	19.0	-0.849	-6.0	-0.158	9.8
CN(C)c1nnc(-c2ccc(Cl)cc2)o1	3.6	-4.5	-0.139	1.8	0.575	-13.1
C=C(C)[C@@H]1CC=C(CN2CCC(CCOC)(C(=O)OCC)CC2)CC1	-6.4	-10.9	0.223	-10.0	-1.11	3.9
Cc1cccc(OCCSCc2nc3ccccc3[nH]2)c1	-7.0	12.4	-0.11	-64.5	-1.27	-2.2
CCn1c(CCNC(=O)c2cccs2)nnc1SCC(=O)Nc1cccc(Cl)c1	-1.1	5.3	-1.84	-3.6	·	1.6
COC(=O)c1ccc(NC(C)C(=O)OC)c([N+](=O)[O-])c1 (stereo unspecified)	-5.8	-20.9	-0.97	-13.5	0.201	-3.2
O=C(CSc1ncc(-c2ccccc2)[nH]1)Nc1ccccc1	-7.3	7.1	-0.0502	33.3*	-0.423	-3.8
Cc1cc(NC(=O)COC(=O)COc2cccc3c2OC(C)(C)C3)no1	-7.6	2.0	-1.07	-2.0	-0.727	-11.9
CCC(=O)N(CCc1ccc(S(N)(=O)=O)cc1)C1CC(=O)N(c2ccc(OC)cc2)C1=O (stereo unspecified)	2.8	-16.6	-0.596	-2.8	0.675	-7.6
CCCC(=O)Nc1cc(=O)n(C)c(=O)n1C	-3.2	11.8	·	60.1*	·	9.9
CC(OC(=O)c1ccccc1Nc1ccc(SC(F)F)cc1)C(N)=O (stereo unspecified)	-20.3	35.6	-0.0335	-5.8	-0.117	80.9*
O=C1NC(=O)C(Cc2ccccc2)(c2cccnc2)N1 (stereo unspecified)	3.5	0.6	-0.289	0.2	·	·
CCn1c(CN2CCN(c3ccc(Cl)cc3)CC2)nc2ccccc21	-5.5	1.1	-1.06	-21.8	-3.09	60.2*
C#CC1CCCCC1NC(=O)Nc1cnccc1C(F)(F)F (stereo unspecified)	7.1	-4.0	0.69	-6.5	·	·
OCC1(CCc2ccccc2)CCN(Cc2cccn2-c2cccnc2)CC1	2.0	-11.9	0.648	-8.3	·	4.7
O=C(Nc1cccc(C(F)(F)F)c1)NC1CCCCC1	-5.7	-8.5	0.315	-20.0	·	15.5
O=C(Cc1cccc(C(F)(F)F)c1)NCC(c1ccco1)N1CCCCC1 (stereo unspecified)	4.5	89.4*	-0.441	-21.2	0.0115	-16.0
SMILES	RBBP9 inhibitor	14-3-3 Bad inh	Cl transport mod	NCF1 inh	ROMK mod	WT yeast gro inh
COc1cc(/C=C2\SC(=O)N(CCN)C2=O)ccc1OS(=O)(=O)c1cc(C)ccc1C	3.5	84.5*	0.552	72.2*	-1.34	58.7
O=C(c1cccc(F)c1)N1CCN(C2CCCCC2)CC1	0.8	66.6	-0.353	-8.8	-0.199	19.9
N/C(=N\OC(=O)C(c1ccccc1)c1ccccc1)c1cccnc1	2.1	4.3	-1.21	-10.3	·	75.7*
CCOc1cc(C)c(S(=O)(=O)Nc2ccc3cn[nH]c3c2)cc1C	2.5	-9.5	·	-5.7	·	18.1
COc1ccc(/C=N/N=C/c2ccc(OC)c(OC)c2)cc1OC	5.0	4.4	1.16	-4.4	·	-1.1
C#CCOCCOCCOCCNc1nc(N2CCN(C(=O)Cn3cc(CC(C)O)nn3)CC2)nc(N2CCN(C(=O)[C@H](CCCCN)n3cc(CCC(=O)O)nn3)CC2)n1 (stereo partly specified)	-10.1	72.3*	0.986	-5.9	0.0705	6.6
O=C1Nc2c(c(=O)[nH]c(=O)n2-c2ccc(F)cc2)C1(NS(=O)(=O)c1ccccc1)C(F)(F)F (stereo unspecified)	1.2	3.9	1.78	-3.9	1.39	·

Source: PubChem (several laboratories)
